Reference: ChEMBL document CHEMBL5303300, “EUbOPEN Chemogenomics Library - Multiplex” (2023)
Several values for one entry are separate records, joined by “and”; a condition that tells them apart may be missing. Identical values can stand only once.

Tested on: HEK-293T
Assay: Multiplex assay against HEK293T
Assay type: toxicity, cell-based
Settings: human, number of replicates 2
How it was run: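 Hoechst33342, BioTracker Green Microtubule Cytoskeleton Dye, MitoTracker Red and Annexin V Alexa Fluor 680 were added to live cells at seeding, and imaging on a CQ1 microscope at 37°C and 5% CO2 followed compound addition. Gating by CellPathfinder machine learning separated cells into Hoechst high-intensity objects or normal cells, then normal cells into healthy, pyknosed or fragmented nuclei, then pyknosed cells into mitotic or apoptotic. Per cents of healthy-nucleus cells are reported for the tubulin, mitochondrial-mass and membrane-permeability phenotypes.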

[1] = 12 h, 1 µM, compound concentration 1 uM
[2] = 12 h, 10 µM, compound concentration 10 uM
[3] = 24 h, 1 µM, compound concentration 1 uM
[4] = 24 h, 10 µM, compound concentration 10 uM
[5] = 48 h, 1 µM, compound concentration 1 uM
[6] = 48 h, 10 µM, compound concentration 10 uM

C=CC(=O)Nc1cccc(C)c1Nc1ncc2cc(-c3c(Cl)c(OC)cc(OC)c3Cl)ccc2n1
Population Apoptotic (%) [1]: 39% and 35% | Population Fragmented Nuclei (%) [1]: 3% | Population Healthy Nuclei (%) [1]: 87% | Population Hoechst High Intensity Objects (%) [1]: 7% and 5% | Population Membrane Permeable-Phenotype (%) [1]: 2% and 1% | Population Mitochondria Different-Phenotype (%) [1]: 16% and 12% | Population Mitotic Cells (%) [1]: 60% and 64% | Population Normal (%) [1]: 92% and 94% | Population Pyknosed Nuclei (%) [1]: 8% and 9% | Population Tubulin-Different-Phenotype (%) [1]: 40% and 41% | Total Cell Count [1]: 760 and 929 | Population Apoptotic (%) [2]: 71% and 67% | Population Fragmented Nuclei (%) [2]: 4% | Population Healthy Nuclei (%) [2]: 71% and 77% | Population Hoechst High Intensity Objects (%) [2]: 20% and 14% | Population Membrane Permeable-Phenotype (%) [2]: 2% and 3% | Population Mitochondria Different-Phenotype (%) [2]: 42% and 39% | Population Mitotic Cells (%) [2]: 28% and 32% | Population Normal (%) [2]: 79% and 85% | Population Pyknosed Nuclei (%) [2]: 24% and 18% | Population Tubulin-Different-Phenotype (%) [2]: 55% and 47% | Total Cell Count [2]: 374 and 381 | Population Apoptotic (%) [3]: 35% and 39% | Population Fragmented Nuclei (%) [3]: 6% and 4% | Population Healthy Nuclei (%) [3]: 85% and 88% | Population Hoechst High Intensity Objects (%) [3]: 5% and 7% | Population Membrane Permeable-Phenotype (%) [3]: 1% and 0% | Population Mitochondria Different-Phenotype (%) [3]: 4% and 6% | Population Mitotic Cells (%) [3]: 64% and 60% | Population Normal (%) [3]: 94% and 92% | Population Pyknosed Nuclei (%) [3]: 7% | Population Tubulin-Different-Phenotype (%) [3]: 26% and 25% | Total Cell Count [3]: 1252 and 1297 | Population Apoptotic (%) [4]: 70% and 60% | Population Fragmented Nuclei (%) [4]: 5% and 3% | Population Healthy Nuclei (%) [4]: 71% and 77% | Population Hoechst High Intensity Objects (%) [4]: 17% and 11% | Population Membrane Permeable-Phenotype (%) [4]: 2% and 0% | Population Mitochondria Different-Phenotype (%) [4]: 32% and 24% | Population Mitotic Cells (%) [4]: 29% and 40% | Population Normal (%) [4]: 83% and 88% | Population Pyknosed Nuclei (%) [4]: 23% and 18% | Population Tubulin-Different-Phenotype (%) [4]: 32% and 29% | Total Cell Count [4]: 453 and 428 | Population Apoptotic (%) [5]: 12% | Population Fragmented Nuclei (%) [5]: 12% and 9% | Population Healthy Nuclei (%) [5]: 84% and 87% | Population Hoechst High Intensity Objects (%) [5]: 8% and 11% | Population Membrane Permeable-Phenotype (%) [5]: 5% and 2% | Population Mitochondria Different-Phenotype (%) [5]: 0% and 1% | Population Mitotic Cells (%) [5]: 87% | Population Normal (%) [5]: 91% and 88% | Population Pyknosed Nuclei (%) [5]: 2% and 3% | Population Tubulin-Different-Phenotype (%) [5]: 10% and 15% | Total Cell Count [5]: 3082 and 2641 | Population Apoptotic (%) [6]: 50% and 52% | Population Fragmented Nuclei (%) [6]: 5% and 3% | Population Healthy Nuclei (%) [6]: 84% and 85% | Population Hoechst High Intensity Objects (%) [6]: 11% and 8% | Population Membrane Permeable-Phenotype (%) [6]: 1% | Population Mitochondria Different-Phenotype (%) [6]: 8% and 9% | Population Mitotic Cells (%) [6]: 50% and 47% | Population Normal (%) [6]: 88% and 91% | Population Pyknosed Nuclei (%) [6]: 9% and 11% | Population Tubulin-Different-Phenotype (%) [6]: 12% | Total Cell Count [6]: 751 and 603

CCN(CC)C/C=C/C(=O)Nc1cc2c(Nc3ccc(F)c(Cl)c3)ncnc2cc1OCC1CC1
Population Apoptotic (%) [1]: 61% and 46% | Population Fragmented Nuclei (%) [1]: 3% and 4% | Population Healthy Nuclei (%) [1]: 79% | Population Hoechst High Intensity Objects (%) [1]: 4% and 7% | Population Membrane Permeable-Phenotype (%) [1]: 6% and 5% | Population Mitochondria Different-Phenotype (%) [1]: 26% and 30% | Population Mitotic Cells (%) [1]: 38% and 53% | Population Normal (%) [1]: 95% and 92% | Population Pyknosed Nuclei (%) [1]: 17% and 15% | Population Tubulin-Different-Phenotype (%) [1]: 81% and 90% | Total Cell Count [1]: 435 and 525 | Population Apoptotic (%) [2]: 81% and 84% | Population Fragmented Nuclei (%) [2]: 1% and 6% | Population Healthy Nuclei (%) [2]: 68% and 69% | Population Hoechst High Intensity Objects (%) [2]: 8% and 6% | Population Membrane Permeable-Phenotype (%) [2]: 4% and 3% | Population Mitochondria Different-Phenotype (%) [2]: 76% and 83% | Population Mitotic Cells (%) [2]: 18% and 15% | Population Normal (%) [2]: 91% and 93% | Population Pyknosed Nuclei (%) [2]: 29% and 23% | Population Tubulin-Different-Phenotype (%) [2]: 84% and 78% | Total Cell Count [2]: 283 and 298 | Population Apoptotic (%) [3]: 50% | Population Fragmented Nuclei (%) [3]: 5% and 6% | Population Healthy Nuclei (%) [3]: 81% and 84% | Population Hoechst High Intensity Objects (%) [3]: 6% and 9% | Population Membrane Permeable-Phenotype (%) [3]: 4% and 5% | Population Mitochondria Different-Phenotype (%) [3]: 14% and 19% | Population Mitotic Cells (%) [3]: 50% and 49% | Population Normal (%) [3]: 93% and 90% | Population Pyknosed Nuclei (%) [3]: 12% and 8% | Population Tubulin-Different-Phenotype (%) [3]: 59% and 72% | Total Cell Count [3]: 687 and 743 | Population Apoptotic (%) [4]: 84% and 81% | Population Fragmented Nuclei (%) [4]: 2% and 4% | Population Healthy Nuclei (%) [4]: 47% and 45% | Population Hoechst High Intensity Objects (%) [4]: 10% | Population Membrane Permeable-Phenotype (%) [4]: 2% and 1% | Population Mitochondria Different-Phenotype (%) [4]: 92% and 93% | Population Mitotic Cells (%) [4]: 15% and 18% | Population Normal (%) [4]: 89% | Population Pyknosed Nuclei (%) [4]: 49% | Population Tubulin-Different-Phenotype (%) [4]: 88% and 77% | Total Cell Count [4]: 274 and 323 | Population Apoptotic (%) [5]: 30% | Population Fragmented Nuclei (%) [5]: 9% | Population Healthy Nuclei (%) [5]: 84% | Population Hoechst High Intensity Objects (%) [5]: 9% and 7% | Population Membrane Permeable-Phenotype (%) [5]: 4% and 6% | Population Mitochondria Different-Phenotype (%) [5]: 5% and 2% | Population Mitotic Cells (%) [5]: 69% | Population Normal (%) [5]: 90% and 92% | Population Pyknosed Nuclei (%) [5]: 5% and 6% | Population Tubulin-Different-Phenotype (%) [5]: 53% and 34% | Total Cell Count [5]: 1264 and 1265 | Population Apoptotic (%) [6]: 84% and 87% | Population Fragmented Nuclei (%) [6]: 7% and 11% | Population Healthy Nuclei (%) [6]: 32% and 33% | Population Hoechst High Intensity Objects (%) [6]: 8% and 15% | Population Membrane Permeable-Phenotype (%) [6]: 5% and 2% | Population Mitochondria Different-Phenotype (%) [6]: 87% and 94% | Population Mitotic Cells (%) [6]: 15% and 12% | Population Normal (%) [6]: 91% and 84% | Population Pyknosed Nuclei (%) [6]: 59% and 55% | Population Tubulin-Different-Phenotype (%) [6]: 84% and 80% | Total Cell Count [6]: 396 and 360

COC(=O)Nc1nc2c(s1)-c1c(c(-c3cccnc3)nn1-c1ccc(C3(N(C)C)CC3)cc1)CC2.Cl.Cl
Population Apoptotic (%) [1]: 62% and 58% | Population Fragmented Nuclei (%) [1]: 5% and 1% | Population Healthy Nuclei (%) [1]: 82% and 89% | Population Hoechst High Intensity Objects (%) [1]: 11% and 10% | Population Membrane Permeable-Phenotype (%) [1]: 1% | Population Mitochondria Different-Phenotype (%) [1]: 41% and 51% | Population Mitotic Cells (%) [1]: 37% and 41% | Population Normal (%) [1]: 88% and 89% | Population Pyknosed Nuclei (%) [1]: 12% and 9% | Population Tubulin-Different-Phenotype (%) [1]: 75% and 76% | Total Cell Count [1]: 359 and 348 | Population Apoptotic (%) [2]: 73% and 64% | Population Fragmented Nuclei (%) [2]: 5% | Population Healthy Nuclei (%) [2]: 75% and 82% | Population Hoechst High Intensity Objects (%) [2]: 17% and 10% | Population Membrane Permeable-Phenotype (%) [2]: 3% | Population Mitochondria Different-Phenotype (%) [2]: 66% and 52% | Population Mitotic Cells (%) [2]: 26% and 35% | Population Normal (%) [2]: 82% and 89% | Population Pyknosed Nuclei (%) [2]: 18% and 11% | Population Tubulin-Different-Phenotype (%) [2]: 90% and 87% | Total Cell Count [2]: 245 and 351 | Population Apoptotic (%) [3]: 66% and 71% | Population Fragmented Nuclei (%) [3]: 4% | Population Healthy Nuclei (%) [3]: 81% and 82% | Population Hoechst High Intensity Objects (%) [3]: 20% and 17% | Population Membrane Permeable-Phenotype (%) [3]: 2% and 1% | Population Mitochondria Different-Phenotype (%) [3]: 43% and 55% | Population Mitotic Cells (%) [3]: 33% and 28% | Population Normal (%) [3]: 79% and 82% | Population Pyknosed Nuclei (%) [3]: 14% and 12% | Population Tubulin-Different-Phenotype (%) [3]: 81% and 85% | Total Cell Count [3]: 313 and 342 | Population Apoptotic (%) [4]: 67% and 58% | Population Fragmented Nuclei (%) [4]: 8% and 6% | Population Healthy Nuclei (%) [4]: 70% and 78% | Population Hoechst High Intensity Objects (%) [4]: 15% and 18% | Population Membrane Permeable-Phenotype (%) [4]: 4% and 3% | Population Mitochondria Different-Phenotype (%) [4]: 70% and 52% | Population Mitotic Cells (%) [4]: 32% and 41% | Population Normal (%) [4]: 85% and 81% | Population Pyknosed Nuclei (%) [4]: 21% and 14% | Population Tubulin-Different-Phenotype (%) [4]: 86% and 82% | Total Cell Count [4]: 240 and 296 | Population Apoptotic (%) [5]: 62% | Population Fragmented Nuclei (%) [5]: 11% and 8% | Population Healthy Nuclei (%) [5]: 81% and 80% | Population Hoechst High Intensity Objects (%) [5]: 23% and 25% | Population Membrane Permeable-Phenotype (%) [5]: 1% | Population Mitochondria Different-Phenotype (%) [5]: 19% and 27% | Population Mitotic Cells (%) [5]: 37% | Population Normal (%) [5]: 76% and 74% | Population Pyknosed Nuclei (%) [5]: 6% and 11% | Population Tubulin-Different-Phenotype (%) [5]: 78% and 76% | Total Cell Count [5]: 490 and 355 | Population Apoptotic (%) [6]: 64% and 60% | Population Fragmented Nuclei (%) [6]: 8% and 11% | Population Healthy Nuclei (%) [6]: 77% and 80% | Population Hoechst High Intensity Objects (%) [6]: 17% and 20% | Population Membrane Permeable-Phenotype (%) [6]: 3% and 2% | Population Mitochondria Different-Phenotype (%) [6]: 45% and 39% | Population Mitotic Cells (%) [6]: 35% and 40% | Population Normal (%) [6]: 82% and 79% | Population Pyknosed Nuclei (%) [6]: 13% and 8% | Population Tubulin-Different-Phenotype (%) [6]: 80% and 77% | Total Cell Count [6]: 310 and 354
